Values after ≈ are worked out from the molar mass of the structure shown. Active and inactive are the calls of the source. The calls are words filed in the database; no cut-off is given here.
Legend:
Pseudomonas aeruginosa [1] = experiment: Antibacterial activity against Pseudomonas aeruginosa isolate 100036 after 18 to 24 hrs by microbroth dilution assay; type: functional
How it was run: (§1)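 Checkerboard in MHB: antibiotic 2-fold diluted along one axis, test agent 2-fold diluted along the other. Overnight culture standardized to 0.5 McFarland in saline, diluted 1:50 in MHB, added to wells, incubated 37 °C for 18 h. MIC is the lowest concentration with no growth. FIC = MIC in combination / MIC alone; FIC index = sum of both FICs.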

Pseudomonas aeruginosa [2] = experiment: Inhibition of RND efflux pump in Pseudomonas aeruginosa isolate 101885 assessed as potentiation of minocycline-induced antibacterial activity at 8 ug/ml after 18 to 24 hrs by checker board assay; how it was run: as §1
Pseudomonas aeruginosa [3] = experiment: Antibacterial activity against Pseudomonas aeruginosa isolate P259-96918 after 18 to 24 hrs by microbroth dilution assay; type: functional; how it was run: as §1
Pseudomonas aeruginosa [4] = experiment: Inhibition of RND efflux pump in Pseudomonas aeruginosa isolate P259-96918 assessed as potentiation of minocycline-induced antibacterial activity at 8 ug/ml after 18 to 24 hrs by checker board assay; how it was run: as §1
Pseudomonas aeruginosa [5] = experiment: Inhibition of RND efflux pump in Pseudomonas aeruginosa isolate P259-96918 assessed as potentiation of minocycline-induced antibacterial activity by measuring minocycline MIC at 8 ug/ml after 18 to 24 hrs by microbroth dilution assay (reference value: 32 ug/ml)
How it was run: (§2)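 Absolute minocycline MIC taken from checkerboard broth dilution with a fixed 8 μg/mL adjuvant. Inoculum was a 0.5 McFarland saline suspension diluted 1:50 in MHB, incubated 37 °C for 18 h. MIC is the lowest concentration with no growth.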

Pseudomonas aeruginosa [6] = experiment: Inhibition of RND efflux pump in Pseudomonas aeruginosa isolate P260-97103 assessed as potentiation of minocycline-induced antibacterial activity at 0.25 times antibacterial MIC after 18 to 24 hrs by checker board assay; how it was run: as §1
Pseudomonas aeruginosa [7] = experiment: Inhibition of RND efflux pump in Pseudomonas aeruginosa isolate P260-97103 assessed as potentiation of minocycline-induced antibacterial activity by measuring minocycline MIC at 0.25 times antibacterial MIC after 18 to 24 hrs by microbroth dilution assay (reference value: 8 to 16 ug/ml)
How it was run: as §1, with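 “broth microdilution:” for “in MHB:”, “adjuvant” for “test agent”, “wells,” for “wells, incubated”, “FICI” for “FIC index”, “the two FICs; FICI ≤0.5 is synergy.” for “both FICs.”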

Pseudomonas aeruginosa [8] = experiment: Inhibition of RND efflux pump in Pseudomonas aeruginosa isolate P262-101856 assessed as potentiation of minocycline-induced antibacterial activity at 8 ug/ml after 18 to 24 hrs by checker board assay; how it was run: as §1
Pseudomonas aeruginosa [9] = experiment: Antibacterial activity against Pseudomonas aeruginosa isolate P264-104354 after 18 to 24 hrs by microbroth dilution assay; type: functional; how it was run: as §1
Pseudomonas aeruginosa [10] = experiment: Antibacterial activity against colistin-resistant Pseudomonas aeruginosa isolate 101243 after 18 to 24 hrs by microbroth dilution assay; type: functional
How it was run: as §1, with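 “broth microdilution:” for “in MHB:”, “adjuvant” for “test agent”, “wells,” for “wells, incubated”, “FICI” for “FIC index”, “the two FICs; FICI ≤0.5 is synergy.” for “both FICs.”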

Pseudomonas aeruginosa [11] = experiment: Inhibition of RND efflux pump in colistin-resistant Pseudomonas aeruginosa isolate 101243 assessed as potentiation of minocycline-induced antibacterial activity by measuring minocycline MIC at 8 ug/ml after 18 to 24 hrs by microbroth dilution assay (reference value: 32 ug/ml)
How it was run: as §1, with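 “broth microdilution:” for “in MHB:”, “adjuvant” for “test agent”, “wells,” for “wells, incubated”, “FICI” for “FIC index”, “the two FICs; FICI ≤0.5 is synergy.” for “both FICs.”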

Pseudomonas aeruginosa [12] = experiment: Inhibition of RND efflux pump in Pseudomonas aeruginosa isolate P260-97103 assessed as potentiation of minocycline-induced antibacterial activity by measuring fold reduction in minocycline MIC at 0.25 times antibacterial MIC after 18 to 24 hrs by microbroth dilution assay
How it was run: as §1, with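 “broth microdilution:” for “in MHB:”, “adjuvant” for “test agent”, “wells,” for “wells, incubated”, “FICI” for “FIC index”, “the two FICs; FICI ≤0.5 is synergy.” for “both FICs.”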

Pseudomonas aeruginosa [13] = experiment: Inhibition of RND efflux pump in Pseudomonas aeruginosa isolate P262-101856 assessed as potentiation of minocycline-induced antibacterial activity by measuring fold reduction in minocycline MIC at 8 ug/ml after 18 to 24 hrs by microbroth dilution assay
How it was run: as §1, with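 “broth microdilution:” for “in MHB:”, “adjuvant” for “test agent”, “wells,” for “wells, incubated”, “FICI” for “FIC index”, “the two FICs; FICI ≤0.5 is synergy.” for “both FICs.”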

Enterobacter cloacae [14] = experiment: Inhibition of RND efflux pump in Enterobacter cloacae isolate 117029 assessed as potentiation of minocycline-induced antibacterial activity by measuring fold reduction in minocycline MIC at 8 ug/ml after 18 to 24 hrs by microbroth dilution assay; how it was run: as §2
Klebsiella pneumoniae [15] = experiment: Inhibition of RND efflux pump in Klebsiella pneumoniae isolate 116381 assessed as potentiation of minocycline-induced antibacterial activity by measuring minocycline MIC at 8 ug/ml after 18 to 24 hrs by microbroth dilution assay (reference value: 128 ug/ml); how it was run: as §2
Enterobacter cloacae [16] = experiment: Inhibition of RND efflux pump in Enterobacter cloacae isolate 117029 assessed as potentiation of minocycline-induced antibacterial activity by measuring minocycline MIC at 8 ug/ml after 18 to 24 hrs by microbroth dilution assay (reference value: 128 to 256 ug/ml); how it was run: as §2
Klebsiella pneumoniae [17] = experiment: Inhibition of RND efflux pump in Klebsiella pneumoniae isolate 116381 assessed as potentiation of minocycline-induced antibacterial activity at 8 ug/ml after 18 to 24 hrs by microbroth dilution assay; how it was run: as §1
Enterobacter cloacae [18] = experiment: Inhibition of RND efflux pump in Enterobacter cloacae isolate 117029 assessed as potentiation of minocycline-induced antibacterial activity at 8 ug/ml after 18 to 24 hrs by microbroth dilution assay; how it was run: as §1
Klebsiella pneumoniae [19] = experiment: Antibacterial activity against Klebsiella pneumoniae isolate 116381 after 18 to 24 hrs by microbroth dilution assay; type: functional; how it was run: as §1
Enterobacter cloacae [20] = experiment: Antibacterial activity against Enterobacter cloacae isolate 117029 after 18 to 24 hrs by microbroth dilution assay; type: functional; how it was run: as §1
Pseudomonas aeruginosa [21] = experiment: Induction of outer membrane permeabilization in Pseudomonas aeruginosa PAO1 assessed as increase in NPN uptake up to 100 secs by fluorescence assay; type: functional
How it was run: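 Outer membrane permeabilization in PAO1 cells, read as accumulation of 1-N-phenylnaphthylamine (NPN) by fluorescence over a range of compound concentrations. Triton X-100 (1%) and EDTA (10 mM) served as positive controls.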

Pseudomonas aeruginosa [22] = experiment: Induction of cytoplasmic membrane depolarization in Pseudomonas aeruginosa PAO1 by DiSC3(5) dye based fluorescence assay; type: functional
How it was run: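 Cytoplasmic membrane depolarization in P. aeruginosa PAO1, monitored by DiSC3(5) fluorescence across a range of compound concentrations. Colistin served as positive control.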

[23] = system: Pseudomonas aeruginosa PAO1; experiment: Inhibition of RND efflux pump in Pseudomonas aeruginosa PAO1 assessed as potentiation of chloramphenicol-induced antibacterial activity […] by microbroth dilution assay
[24] = system: Pseudomonas aeruginosa PAO1; experiment: Inhibition of RND efflux pump in Pseudomonas aeruginosa PAO1 assessed as potentiation of erythromycin-induced antibacterial activity […] by microbroth dilution assay
Pseudomonas aeruginosa [25] = experiment: Reduction in flagellum-dependant motility in Pseudomonas aeruginosa PAO1 after 20 hrs by swimming motility test; type: functional
How it was run: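 PAO1 flagellum-dependent swimming motility on swimming plates containing sub-MIC compound, compared with plates without compound.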

Pseudomonas aeruginosa [26] = experiment: Reduction in flagellum-dependant motility in Pseudomonas aeruginosa PAO1 at sub MIC after 20 hrs in presence of minocycline by swimming motility test; type: functional
Pseudomonas aeruginosa [27] = experiment: Potentiation of minocycline-induced antibacterial activity against mexAB-oprM deficient Pseudomonas aeruginosa PAO200 after 18 to 24 hrs by microbroth dilution assay; type: functional
[28] = system: Pseudomonas aeruginosa PAO1; experiment: Inhibition of RND efflux pump in Pseudomonas aeruginosa PAO1 assessed as potentiation of gentamicin-induced antibacterial activity after 18 to 24 hrs by checker board assay; how it was run: as §1

Row | SMILES | MIC (Pseudomonas aeruginosa [1]) [µg/mL] | fractional inhibitory concentration index (FICI) (Pseudomonas aeruginosa [2]) | MIC (Pseudomonas aeruginosa [3]) [µg/mL] | fractional inhibitory concentration index (FICI) (Pseudomonas aeruginosa [4]) | MIC (Pseudomonas aeruginosa [5]) [µg/mL] | fractional inhibitory concentration index (FICI) (Pseudomonas aeruginosa [6]) | MIC (Pseudomonas aeruginosa [7]) [µg/mL] | fractional inhibitory concentration index (FICI) (Pseudomonas aeruginosa [8]) | MIC (Pseudomonas aeruginosa [9]) [µg/mL] | MIC (Pseudomonas aeruginosa [10]) [µg/mL] | MIC (Pseudomonas aeruginosa [11]) [µg/mL] | fold change (FC) (Pseudomonas aeruginosa [12]) | fold change (FC) (Pseudomonas aeruginosa [13]) | fold change (FC) (Enterobacter cloacae [14]) | MIC (Klebsiella pneumoniae [15]) [µg/mL] | MIC (Enterobacter cloacae [16]) [µg/mL] | fractional inhibitory concentration index (FICI) (Klebsiella pneumoniae [17]) | fractional inhibitory concentration index (FICI) (Enterobacter cloacae [18]) | MIC (Klebsiella pneumoniae [19]) [µg/mL] | MIC (Enterobacter cloacae [20]) [µg/mL] | further results
1 | NC[C@H]1C[C@H](C(=O)N[C@H](CCc2ccccc2)C(=O)Nc2ccc3ccccc3c2)N(CCCCCCCCCCCCO[C@@H]2[C@@H](O[C@H]3O[C@H](CO)[C@@H](O)[C@H](N)[C@H]3O)[C@H](N)C[C@H](N)[C@H]2O[C@H]2O[C@H](CN)[C@@H](O)C[C@H]2N)C1 | 32 (≈ 30.1 µM) | 0.13 | 64 (≈ 60.1 µM) | 0.03 | < 0.5 | 0.31 | 0.5 | 0.08 | 8 (≈ 7.52 µM) | 16 (≈ 15 µM) | 0.5 | 8 to 256 | 8 to 256 | 4 to 256 | 4 | 1 | 0.03 to 0.16 | 0.13 | > 32 | 32 (≈ 30.1 µM) | Activity (Pseudomonas aeruginosa [21]): Dose-dependent effect; Activity (Pseudomonas aeruginosa [22]): Dose-dependent effect; fractional inhibitory concentration index (FICI) [23]: < 0.1; fractional inhibitory concentration index (FICI) [24]: < 0.2; Activity (Pseudomonas aeruginosa [25]): Dose-dependent effect; Activity (Pseudomonas aeruginosa [26]): Active; Activity (Pseudomonas aeruginosa [27]): inactive; fractional inhibitory concentration index (FICI) [28]: > 1.5
2 | Cl.Cl.Cl.Cl.Cl.Cl.NC[C@H]1O[C@H](O[C@H]2[C@H](OCCCCCCCCCCCCN3CC[C@@H](c4ccc(F)cc4)[C@H](COc4ccc5c(c4)OCO5)C3)[C@@H](O[C@H]3O[C@H](CO)[C@@H](O)[C@H](N)[C@H]3O)[C@H](N)C[C@@H]2N)[C@H](N)C[C@@H]1O | 64 | 0.13 | > 512 | 0.02 | 0.5 | 0.19 | < 1 | 0.13 | 64 | 32 | 1 | 8 to 256 | 8 to 256 | 4 to 256 | 32 | 4 | 0.25 to 0.38 | 0.02 to 0.14 | > 32 | > 32 | Activity (Pseudomonas aeruginosa [21]): Dose-dependent effect; Activity (Pseudomonas aeruginosa [22]): Dose-dependent effect; fractional inhibitory concentration index (FICI) [23]: < 0.1; fractional inhibitory concentration index (FICI) [24]: < 0.2; Activity (Pseudomonas aeruginosa [25]): Dose-dependent effect; Activity (Pseudomonas aeruginosa [26]): Active; Activity (Pseudomonas aeruginosa [27]): inactive; fractional inhibitory concentration index (FICI) [28]: > 1.5
3 | Cl.Cl.Cl.Cl.Cl.Cl.Cl.NC[C@H]1O[C@H](O[C@H]2[C@H](OCCCCCCCCCCCCN3CCN(Cc4cccc5ccccc45)CC3)[C@@H](O[C@H]3O[C@H](CO)[C@@H](O)[C@H](N)[C@H]3O)[C@H](N)C[C@@H]2N)[C@H](N)C[C@@H]1O | 256 | 0.05 | > 1020 | 0.02 | < 0.5 | 0.25 | 0.5 | 0.09 | 128 | 64 | 1 | 8 to 256 | 8 to 256 | 4 to 256 | 16 | 8 | 0.13 to 0.38 | 0.03 to 0.16 | > 32 | > 32 | Activity (Pseudomonas aeruginosa [21]): Dose-dependent effect; Activity (Pseudomonas aeruginosa [22]): Dose-dependent effect; fractional inhibitory concentration index (FICI) [23]: < 0.1; fractional inhibitory concentration index (FICI) [24]: < 0.2; Activity (Pseudomonas aeruginosa [25]): Dose-dependent effect; Activity (Pseudomonas aeruginosa [26]): Active; Activity (Pseudomonas aeruginosa [27]): inactive; fractional inhibitory concentration index (FICI) [28]: > 1.5

From ChEMBL document CHEMBL4017460, “A Tobramycin Vector Enhances Synergy and Efficacy of Efflux Pump Inhibitors against Multidrug-Resistant Gram-Negative Bacteria” (J Med Chem, 2017)
